pIC50: −log10 of the molar value. Calls of active or inactive are those of the source. The calls are words filed in the database; no cut-off is given here.
Key:
[1] = Metabolic stability in human liver microsomes assessed as peak area after 60 mins by LC-UV analysis in presence of NADPH; assay type: ADME; details: read-out: Stability
How it was run: (§1)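 Human liver microsomes were incubated with compound alone, with NADPH, with NADPH+GSH (60 min; phase I), or with UDPGA (30 min; phase II). Extracts were analysed by LC-UV, and remaining substrate is reported as peak area % relative to controls without microsomes.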

[2] = Cell cycle arrest in human SH-SY5Y cells assessed as accumulation at G2/M phase at IC50 after 16 hrs by flow cytometry (reference value: 18.5 %); assay type: functional, cell-based
How it was run: (§2)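 SH-SY5Y neuroblastoma cells were kept in 50% DMEM/50% F-12 with 10% FBS and 2 mM L-glutamine. Cells were exposed 16 h to vehicle or compound, washed in PBS and fixed in 70% EtOH at -20 °C. They were then treated with RNAse 100 μg/mL for 1 h at 37 °C and stained with 25 μg/mL propidium iodide plus 5 mM EDTA for 30 min at 4 °C in the dark. DNA content was read by flow cytometry; 3 experiments.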

[3] = Cell cycle arrest in human SH-SY5Y cells assessed as accumulation at G2/M phase at 3 times IC50 after 16 hrs by flow cytometry (reference value: 18.5 %); assay type: functional, cell-based; how it was run: as §2
[4] = Cell cycle arrest in human SH-SY5Y cells assessed as accumulation at S phase at IC50 after 16 hrs by flow cytometry (reference value: 10.6 %); assay type: functional, cell-based; how it was run: as §2
[5] = Metabolic stability in human liver microsomes assessed as peak area after 60 mins by LC-UV analysis; assay type: ADME; details: read-out: Stability; how it was run: as §1
[6] = Cell cycle arrest in human SH-SY5Y cells assessed as accumulation at S phase at 3 times IC50 after 16 hrs by flow cytometry (reference value: 10.6 %); assay type: functional, cell-based; how it was run: as §2
[7] = Cytotoxicity against human SH-SY5Y cells assessed as reduction in cell viability after 48 hrs by MTT assay; assay type: functional, cell-based
How it was run: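 SH-SY5Y cells were exposed 48 h across a concentration range, then given MTT 250 μg/mL in Locke's solution for 1 h at 37 °C. Formazan was dissolved in isopropanol/0.1 M HCl and absorbance read at 570 nm. IC50 was taken from concentration-response curves; 8-12 determinations from 3 experiments.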

[8] = Metabolic stability in human liver microsomes assessed as peak area after 30 mins by LC-UV analysis in presence of NADPH and UDPGA; assay type: ADME; details: read-out: Stability; how it was run: as §1
[9] = Cell cycle arrest in human SH-SY5Y cells assessed as accumulation at G0G1 phase at IC50 after 16 hrs by flow cytometry (reference value: 70.2 %); assay type: functional, cell-based; how it was run: as §2
[10] = Metabolic stability in human liver microsomes assessed as peak area after 60 mins by LC-UV analysis in presence of NADPH and GSH; assay type: ADME; details: read-out: Stability; how it was run: as §1
[11] = Cytotoxicity against human SH-SY5Y cells assessed as cell viability at 1 uM after 48 hrs by MTT assay; assay type: functional; details: read-out: Activity
How it was run: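 SH-SY5Y cells in 24-well plates were treated 48 h with 1 μM compound. They were washed in Locke's solution (10 mM HEPES pH 7.6) and given MTT 250 μg/mL for 1 h at 37 °C. Formazan was dissolved in isopropanol/0.1 M HCl and read at 570 nm. Result is % viable cells, 8-12 determinations from 3 experiments.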

[12] = Cell cycle arrest in human SH-SY5Y cells assessed as accumulation at G0G1 phase at 3 times IC50 after 16 hrs by flow cytometry (reference value: 70.2 %); assay type: functional, cell-based; how it was run: as §2
[13] = target: T1, Tubulin (Homo sapiens) (UniProt P68371+Q9H4B7+P0DPH7+P68366+Q13509+Q71U36+P04350+Q3ZCM7+P07437+P68363+Q9BQE3+Q6PEY2+Q13885+Q9BVA1+Q9BUF5); experiment: Inhibition of tubulin polymerization in human SH-SY5Y cells at 1 to 3 times IC50 after 16 hrs by immunocytochemistry; assay type: cell-based
[14] = target: Tubulin; experiment: (§3) Inhibition of tubulin (unknown origin) polymerization by fluorescence assay; assay type: protein-complex assay, Homo sapiens
How it was run: (§4)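 Fluorescence-based kit assay. Tubulin was taken up in ice-cold buffer (80 mM PIPES, 2 mM MgCl2, 0.5 mM EGTA, 1 mM GTP, 20% glycerol) and added to wells containing compound or vehicle.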

[15] = target: T1, Tubulin (Homo sapiens); experiment: as §3; assay type: protein-complex assay; how it was run: as §4
[16] = target: T1, Tubulin (Homo sapiens); experiment: Inhibition of tubulin polymerization in human SH-SY5Y cells at 3 times IC50 after 16 hrs by Western blot analysis; assay type: cell-based
[17] = target: T1, Tubulin (Homo sapiens); experiment: Displacement of [3H]colchicine from tubulin (unknown origin) at 10 uM after 30 mins by beta-counting; assay type: protein-complex assay
How it was run: (§5)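 It was preincubated 30 min at 37 °C with test compound at 1 or 10 μM, then given 0.2 μCi [3H]colchicine for 1 h at 37 °C. Samples were stopped with ice-cold water, filtered on nitrocellulose and counted by β-counter. Results are % inhibition, ≥7 replicates from 3 experiments.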

[18] = target: T1, Tubulin (Homo sapiens); experiment: Displacement of [3H]colchicine from tubulin (unknown origin) at 1 uM after 30 mins by beta-counting; assay type: protein-complex assay; how it was run: as §5

COc1ccc(/C=C\c2cc(OC)c(OC)c(OC)c2)cc1O [COMBRETASTATIN A4]
remaining at 1 h [1]: 75%
Activity [2]: 38.4%
Activity [3]: 35.4%
Activity [4]: 10%
remaining at 1 h [5]: 100%
Activity [6]: 11.4%
pIC50 [7]: 8.57
remaining at 0.5 h [8]: 39%
Activity [9]: 51.1%
remaining at 1 h [10]: 67%
viability at 1 µM [11]: 33.4%
Activity [12]: 52.7%

COc1ccc2c(c1)N(C)C(=O)CN=C2c1cc(OC)c(OC)c(OC)c1
pIC50 [7]: 6.55
viability at 1 µM [11]: 32.9%

COc1cc(C2=NCC(=O)Nc3c2ccc(OC)c3OC)cc(OC)c1OC
pIC50 [7]: 7.04
viability at 1 µM [11]: 46.8%

COc1cc(C2=NCC(=O)N(C)c3c2ccc(OC)c3OC)cc(OC)c1OC
viability at 1 µM [11]: 76.4%

COc1cc(C2=NCC(=O)N(C)c3cc4c(cc32)OCO4)cc(OC)c1OC
viability at 1 µM [11]: 46.4%

COc1cc2c(cc1OC)N(C)C(=O)CN=C2c1cc(OC)c(OC)c(OC)c1
viability at 1 µM [11]: 105%

COc1cc(C2=NCC(=O)Nc3cc4c(cc32)OCO4)cc(OC)c1OC
inhibition [13]: Active
pIC50 [14]: 4.87
inhibition [15]: Dose-dependent effect
Activity [2]: 38.1%
Activity [3]: 37.7%
Activity [4]: 12.6%
inhibition [16]: Active
Activity [6]: 12.6%
pIC50 [7]: 7.15
Activity [9]: 49.1%
viability at 1 µM [11]: 35.1%
Activity [12]: 49.3%

COc1ccc2c(c1)NC(=O)CN=C2c1cc(OC)c(OC)c(OC)c1
inhibition [13]: Active
pIC50 [14]: 5.05
inhibition [15]: Dose-dependent effect
Activity [2]: 34.6%
Activity [3]: 35%
Activity [4]: 2.1%
inhibition [16]: Active
Activity [6]: 19.3%
pIC50 [7]: 7.60
Activity [9]: 45.5%
viability at 1 µM [11]: 24.7%
Activity [12]: 45.5%

COc1ccc2c(c1)C(c1cc(OC)c(OC)c(OC)c1)=NCC(=O)N2
pIC50 [7]: 6.59
viability at 1 µM [11]: 33.9%

COc1cc(C2=NCC(=O)N3COc4c(OC)ccc2c43)cc(OC)c1OC
viability at 1 µM [11]: 95.2%

COc1ccc2c(c1O)NC(=O)CN=C2c1cc(OC)c(OC)c(OC)c1
inhibition [13]: Active
remaining at 1 h [1]: 96%
pIC50 [14]: 5.89
Activity [2]: 33%
Activity [3]: 34.4%
Activity [4]: 18.9%
inhibition [16]: Active
remaining at 1 h [5]: 95%
Activity [6]: 17.9%
pIC50 [7]: 8.41
remaining at 0.5 h [8]: 92%
Activity [9]: 48%
inhibition [17]: 80%
remaining at 1 h [10]: 97%
viability at 1 µM [11]: 27.5%
Activity [12]: 47.5%
inhibition [18]: 48%

COc1ccc2c(c1)C(c1cc(OC)c(OC)c(OC)c1)=NCC(=O)N2C
pIC50 [7]: 6.06
viability at 1 µM [11]: 44.4%

COc1cc2c(cc1OC)C(c1cc(OC)c(OC)c(OC)c1)=NCC(=O)N2
viability at 1 µM [11]: 102%

COc1cc2c(cc1O)C(c1cc(OC)c(OC)c(OC)c1)=NCC(=O)N2
pIC50 [7]: 6.38
viability at 1 µM [11]: 64.8%

Reference: ChEMBL document CHEMBL3407494, “Design, synthesis, and biological evaluation of combretabenzodiazepines: a novel class of anti-tubulin agents” (J Med Chem, 2015)
